Columns and labels:
AS160/14-3-3γ complex = test: Selectivity panel, FA protein titration; assay type: binding; settings: 100 μM fragment; Phe +1
Pin1_72/14-3-3γ complex [1] = biological target: T1, Pin1_72/14-3-3γ complex (Homo sapiens, UniProt P61981); test: FA protein titration of 14-3-3γ in presence of 100 μM compound; assay type: binding
14-3-3/ERα complex = biological target: T2, 14-3-3/ERα complex (Homo sapiens, UniProt P61981); test: Selectivity panel, FA protein titration; assay type: binding; settings: 100 μM compound; C-terminal phosphorylation motif
T2 sequence (P61981 1-247): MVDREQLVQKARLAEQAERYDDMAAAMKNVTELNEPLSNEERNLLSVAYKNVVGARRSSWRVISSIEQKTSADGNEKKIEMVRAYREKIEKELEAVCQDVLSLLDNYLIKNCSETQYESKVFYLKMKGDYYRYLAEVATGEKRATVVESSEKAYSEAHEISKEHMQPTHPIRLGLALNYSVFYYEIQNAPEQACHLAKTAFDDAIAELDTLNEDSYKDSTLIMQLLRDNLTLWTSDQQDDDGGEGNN

Pin1_72/14-3-3γ complex [2] = biological target: T1, Pin1_72/14-3-3γ complex; test: biochemical
ERRγ_179/14-3-3γ = biological target: T3, ERRγ_179/14-3-3γ (Homo sapiens, UniProt P61981); test: Selectivity panel, FA protein titration; assay type: binding; settings: 100 μM fragment; Cys +1
T3 sequence (P61981 1-247): T2 sequence (P61981 1-247)

TBC1D237/14-3-3γ = biological target: T4, TBC1D237/14-3-3γ (Homo sapiens, UniProt P61981); test: Selectivity panel, FA protein titration; assay type: binding; settings: 100 μM fragment; Gln +1
T4 sequence (P61981 1-247): T2 sequence (P61981 1-247)

C-Raf/14-3-3γ = biological target: T5, C-Raf/14-3-3γ (Homo sapiens, UniProt P61981); test: Selectivity panel, FA protein titration; assay type: binding; settings: 100 μM fragment; Thr +1
T5 sequence (P61981 1-247): T2 sequence (P61981 1-247)

B-Raf_729/14-3-3γ = biological target: T6, B-Raf_729/14-3-3γ (Homo sapiens, UniProt P61981); test: Selectivity panel, FA protein titration; assay type: binding; settings: 100 μM fragment; Glu +1
T6 sequence (P61981 1-247): T2 sequence (P61981 1-247)

14-3-3γ = biological target: T7, 14-3-3γ (Homo sapiens, UniProt P61981); test: Thermal shift assay, 14-3-3γ alone; assay type: binding; settings: compound added to 14-3-3γ alone
T7 sequence (P61981 1-247): T2 sequence (P61981 1-247)
Method in brief: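 Thermal shift assay as an orthogonal check of complex stabilization. Read-out is the 14-3-3γ melting temperature with test compound present. Protein is either alone or with acetylated Pin1 peptide added at 5 or 50 equiv.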

p65pS45/14-3-3γ = test: Selectivity panel, FA protein titration; assay type: binding; settings: 100 μM fragment; Ile +1
Abl1pT735/14-3-3γ = test: Selectivity panel, FA protein titration; assay type: binding; settings: 100 μM fragment; Leu +1
Mypt1_472/14-3-3γ = biological target: T8, Mypt1_472/14-3-3γ (Homo sapiens, UniProt P61981); test: Selectivity panel, FA protein titration; assay type: binding; settings: 100 μM fragment; Ser +1
T8 sequence (P61981 1-247): T2 sequence (P61981 1-247)

CFTRpS753/14-3-3γ = test: Selectivity panel, FA protein titration; assay type: binding; settings: 100 μM fragment; Val +1
14-3-3/Pin1_72 complex = 14-3-3/Pin1_72 complex (Homo sapiens, UniProt P61981); test: Cooperativity analysis, 2D FA protein titrations; assay type: binding

Structure (SMILES)	SF / complex stabilization (AS160/14-3-3γ complex) [fold]	Kd (Pin1_72/14-3-3γ complex [1]) [µM]	SF (stabilization factor) (Pin1_72/14-3-3γ complex [1]; KD,DMSO/KD,compound, internal DMSO control, 100 μM fragment) [fold]	SF / complex stabilization (14-3-3/ERα complex)	EC50 (Pin1_72/14-3-3γ complex [2]) [µM]	SF / complex stabilization (ERRγ_179/14-3-3γ)	SF / complex stabilization (TBC1D237/14-3-3γ)	SF / complex stabilization (C-Raf/14-3-3γ)	SF / complex stabilization (B-Raf_729/14-3-3γ)	effect on 14-3-3 melting temperature (14-3-3γ)	SF / complex stabilization (p65pS45/14-3-3γ)	SF / complex stabilization (Abl1pT735/14-3-3γ)	SF / complex stabilization (Mypt1_472/14-3-3γ)	SF / complex stabilization (CFTRpS753/14-3-3γ)	concentration necessary to induce a 2-fold increase in PPI stabilization (14-3-3/Pin1_72 complex) [µM]
O=Cc1ccc(-n2ccnc2-c2ccccc2)cc1Br [fragment 13]	1.2 to 2.7	2.16 ± 0.123	10.8	not responsive to fragment stabilization	101 ± 6	–	–	–	–	–	–	–	–	–	–
Cc1cn(-c2ccc(C=O)cc2)cn1 [fragment 4]	–	–	–	–	> 1000	–	–	–	–	–	–	–	–	–	–
C=CC(C)(C)OC[C@H]1O[C@H](O[C@@H]2C3=C([C@H](C)COC(C)=O)C[C@H](O)[C@]3(C)/C=C3/[C@@H](COC)CC[C@H]3[C@@H](C)[C@H]2O)[C@H](O)[C@@H](OC(C)=O)[C@@H]1O [FCA, fusicoccin A, reference compound]	–	–	–	160 fold	–	–	–	–	–	–	–	–	–	–	–
O=Cc1ccc(-n2ccnc2-c2ccc(F)cc2F)cc1Br [fragment 28]	1.2 to 2.7	–	–	not responsive to fragment stabilization	79 ± 3	no significant stabilization	no significant stabilization	abolishes any stabilizing effect	no significant stabilization	no significant effect	some stabilizing activity	some stabilizing activity	no significant stabilization	some stabilizing activity	1
O=Cc1ccc(-n2ccnc2-c2cc(Br)ccc2F)cc1Br [fragment 27]	1.2 to 2.7	–	–	not responsive to fragment stabilization	118 ± 7	no significant stabilization	no significant stabilization	abolishes any stabilizing effect	no significant stabilization	no significant effect	no significant complex stabilization	no significant complex stabilization	no significant stabilization	–	–

— publication PMC8193639 (Journal of the American Chemical Society, 2021)
